For eight molecules, IC50, IC90 and Growth rate results are on record in ChEMBL document CHEMBL1128464, “Synthesis and antiproliferative and antiviral activity of 2'-deoxy-2'-fluoroarabinofuranosyl analogs of the nucleoside antibiotics toyocamycin and sangivamycin” (J Med Chem, 1995).

The test system of experiment [1] is HFF. Description: Visual cytotoxicity scored on HFF cells at time of HCMV plaque enumeration. Format: functional, cell-based. The note with it: Homo sapiens. The method in brief: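 Stationary HFF cells, uninfected cells in HCMV plaque assay plates scored by microscopic inspection at plaque enumeration (7–10 days); IC50.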
Another experiment has as its system KB. Kind of experiment: cell growth inhibition was determined in KB cells in quadruplicate assays. The class given is functional, cell-based. The note with it: Homo sapiens.
Experiment [2] deals with Human betaherpesvirus 5. Description: antiviral activity in Human cytomegalovirus by plaque assay given as yield. Format: functional.
Experiment [3] deals with Human alphaherpesvirus 1. Kind of experiment: Antiviral activity in Herpes simplex virus-1 assayed by ELISA in quadruplicate wells. Format: functional, organism-based. (In general: An ELISA detects its analyte on a solid surface through an enzyme-linked reagent.)
Experiment [4] deals with Human betaherpesvirus 5. Kind of experiment: antiviral activity in Human cytomegalovirus by plaque assay (HCMV). The class given is functional, organism-based.
The subject of experiment [5] is L1210. Description: Antiproliferative activity in L1210 Murine Leukemia in vitro expressed as Growth rate in the presence of compound. Set-up: concentration or dose not given beside the values. Format: functional, Mus musculus.
The test system of experiment [6] is CCRF-CEM. Description: Visual cytotoxicity scored on CEM cells at time of RT assay. To be noted: Homo sapiens.
Experiment [7] has as its system L1210. Kind of experiment: antiproliferative activity in L1210 Murine Leukemia in vitro expressed as concentration required to decrease growth rate to 50% of control. The class given is functional, cell-based. To be noted: Mus musculus. The method in brief:
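L1210 cells in static suspension, Fischer's medium with 10% heat-inactivated horse serum; cell counts at 0, 48, 96 h over a concentration series; IC50 is the concentration lowering growth rate (treated doublings as % of control) to 50% of control.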

The test system of the next experiment is Human alphaherpesvirus 3. Description: antiviral activity as 50% inhibitory concentration against VZV. Format: functional, organism-based. A digest of the protocol: (§1)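 Plaque reduction in HFF monolayers; HSV-1 E-377, HSV-2 MS or VZV Ellen, 20–50 PFU, 1 h adsorption at 37 °C; serial 5-fold drug dilutions in agarose overlay (extra overlay days 3 and 6 for VZV); neutral red staining at 3 days (HSV) or 10 days (VZV); plaques counted; duplicate assays.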

Experiment [8] deals with Human alphaherpesvirus 1. Kind of experiment: Antiviral activity as 50% inhibitory concentration against HSV-1. Format: functional, organism-based. A digest of the protocol:
as §1

The next experiment deals with Human alphaherpesvirus 2. Description: Antiviral activity as 50% inhibitory concentration against HSV-2. The class given is functional, organism-based. A digest of the protocol: as §1
Experiment [9] has as its system HFF. Kind of experiment: Cytotoxicity in human foreskin fibroblast (HFF) stationary cells as neutral red uptake. Format: functional, cell-based.
Experiment [10] deals with HFF. Kind of experiment: Cytotoxicity in human foreskin fibroblast (HFF) stationary by MTT assay. Format: functional, cell-based. The method in brief:
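MTT assay on stationary HFF cells; drug in half-log10 dilutions; incubated one to three population doublings in 5% CO2; viable cells read at 570 nm; % inhibition vs control; IC50 from regression; duplicate assays.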
A general note: Tetrazolium dyes change colour on reduction, which living cells bring about.

Experiment [11] concerns CCRF-CEM. Description: cytotoxicity in CEM-SS cells by visual inspection. The class given is functional, cell-based. The note with it: Homo sapiens.
The subject of experiment [12] is CCRF-CEM. Description: cytotoxicity in CEM-SS cells by [3H]Thd uptake. Format: functional, cell-based. To be noted: Homo sapiens. A digest of the protocol: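 [3H]dThd incorporation into acid-precipitable DNA of CEM-SS cells; IC50 from regression of % inhibition on log concentration; triplicate assays.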

“And” between values parts separate entries of the source, which are not always exact repeats. Identical values can stand only once.

With `Cc1cn([C@H]2C[C@H](N=[N+]=[N-])[C@@H](CO)O2)c(=O)[nH]c1=O` [ZIDOVUDINE], in the experiment on HFF [1], the half-maximal inhibitory concentration (IC50) was > 100 µM.

Consider `Nc1nc2c(ncn2COC(CO)CO)c(=O)[nH]1` [GANCICLOVIR], for which the concentration for half-maximal inhibition (IC50) in the experiment on HFF [1] and in the experiment on KB was > 100 µM each time. The same molecule came in with an IC90 with Human betaherpesvirus 5 [2] of 1.6 µM.

Take `N#Cc1cn([C@H]2O[C@H](CO)[C@@H](O)[C@@H]2F)c2ncnc(N)c12`: the IC50 is 100 µM with HFF [1]; > 100 µM in the experiment with KB; 46 µM in the experiment on Human alphaherpesvirus 1 [3]; 16 µM in the experiment on Human betaherpesvirus 5 [4]; > 100 µM in the experiment with CCRF-CEM [6]. The Growth rate with L1210 [5] worked out at 98%. Moreover, in the experiment on Human betaherpesvirus 5 [2], it took 100 µM to reach the 90% level (IC90).

`N#Cc1c(Br)n([C@H]2O[C@H](CO)[C@@H](O)[C@@H]2F)c2ncnc(N)c12`: the concentration for half-maximal inhibition (IC50) with HFF [1] is 55 µM; in the experiment with KB, > 150 µM; with Human alphaherpesvirus 1 [3], > 100 µM; in the experiment on Human betaherpesvirus 5 [4] it was 3.2 µM; with CCRF-CEM [6] it was > 100 µM; in the experiment with L1210 [7] it was 90 µM. Besides, the Growth rate in the experiment on L1210 [5] amounted to 45%. Besides, the IC90 with Human betaherpesvirus 5 [2] is > 100 µM.

Take `N#Cc1cn([C@@H]2O[C@H](CO)[C@@H](O)[C@@H]2F)c2ncnc(N)c12`: the IC50 with HFF [1] came out at 6.8 µM; with KB it was 8.8 µM; with Human alphaherpesvirus 1 [3], 6.5 µM; with Human betaherpesvirus 5 [4], 1 µM; with CCRF-CEM [6] it was 33 µM; in the experiment with L1210 [7], 39 µM. In addition, the Growth rate in the experiment with L1210 [5] is 11%. This molecule also gave an IC90 in the experiment on Human betaherpesvirus 5 [2] of 1.1 µM.

Regarding `NC(=S)c1cn([C@@H]2O[C@H](CO)[C@@H](O)[C@@H]2F)c2ncnc(N)c12`, the 50% inhibitory concentration (IC50) in the experiment with HFF [1] turned out to be 3.1 µM; in the experiment on KB it was 3 µM; in the experiment on Human alphaherpesvirus 1 [3], 8.7 µM; in the experiment with Human betaherpesvirus 5 [4], 0.22 µM; in the experiment with CCRF-CEM [6], 2 µM; with L1210 [7], 5 µM. Also, the Growth rate in the experiment with L1210 [5] came to 5%. In the experiment on Human betaherpesvirus 5 [2], this molecule returned an IC90 of 1.5 µM.

For the molecule `NC(=O)c1cn([C@@H]2O[C@H](CO)[C@@H](O)[C@@H]2F)c2ncnc(N)c12`, the concentration for half-maximal inhibition (IC50) with HFF [1] was 5.5 µM; in the experiment on Human alphaherpesvirus 3 it was 0.003 µM; with Human alphaherpesvirus 1 [8], 0.03 µM and 0.0037 µM; with KB, 1.9 µM; with Human alphaherpesvirus 2 it was 0.03 µM; in the experiment with Human alphaherpesvirus 1 [3], 0.47 µM. In addition, the IC50 was found to be 6.7 µM in the experiment with HFF [9]; 0.025 µM in the experiment on Human betaherpesvirus 5 [4]; 0.4 µM in the experiment with CCRF-CEM [6]; 0.13 µM in the experiment with HFF [10] (Homo sapiens, HFF); 0.16 µM with HFF [10] (hff); 3.2 µM with L1210 [7]. Further, the half-maximal inhibitory concentration (IC50) in the experiment on CCRF-CEM [11] came to 0.4 µM; in the experiment with CCRF-CEM [12] it was 0.193 µM. Moreover, in the experiment on L1210 [5], the Growth rate came to 9%. It took 0.075 µM to reach the 90% level in the experiment on Human betaherpesvirus 5 [2] (IC90).

Turning to `N#Cc1c(Br)n([C@@H]2O[C@H](CO)[C@@H](O)[C@@H]2F)c2ncnc(N)c12`, the 50% inhibitory concentration (IC50) was 21 µM in the experiment with HFF [1]; 144 µM in the experiment on KB; > 100 µM with Human alphaherpesvirus 1 [3]; 12 µM with Human betaherpesvirus 5 [4]; 33 µM in the experiment on CCRF-CEM [6]; 66 µM with L1210 [7]. Also, the Growth rate in the experiment on L1210 [5] is 21%. This molecule also registered an IC90 in the experiment with Human betaherpesvirus 5 [2] of 7 µM.

As a reminder, the IC50 is the point on the concentration scale where inhibition reaches its midpoint. Broadly, the IC90 is the point of the concentration-response curve where the effect stands at 90%.
